According to ChEMBL document CHEMBL1140345, “Conformational constraint in oxazolidinone antibacterials. Synthesis and structure-activity studies of (azabicyclo[3.1.0]hexylphenyl)oxazolidinones” (2005):
Values after ≈ are worked out from the molar mass of the structure shown.

Key:
Enterococcus faecalis [1] = experiment: Minimum inhibitory concentration against Enterococcus faecalis UC9217; format: functional
How it was run: (§1)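 Broth microdilution MIC following the NCCLS M7-A4 approved standard for dilution susceptibility testing of aerobically growing bacteria. The method is taken as accurate to within one dilution.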

Staphylococcus aureus [2] = experiment: Minimum inhibitory concentration against methicillin, ciprofloxacin, rifampin, imipenem-resistant Staphylococcus aureus UC12673; format: functional
How it was run: (§2)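 MIC determined by standard broth microdilution following the NCCLS M7-A4 approved standard for dilution susceptibility testing of aerobically growing bacteria.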

Staphylococcus aureus [3] = experiment: Minimum inhibitory concentration against methicillin-susceptible Staphylococcus aureus UC9213; format: functional; how it was run: as §2
Streptococcus pneumoniae [4] = experiment: Minimum inhibitory concentration against penicillin-susceptible Streptococcus pneumoniae UC9912; format: functional; how it was run: as §1
Haemophilus influenzae [5] = experiment: Minimum inhibitory concentration against ampicillin-reisitant Haemophilus influenzae UC30063; format: functional; how it was run: as §1
[6] = test system: Staphylococcus epidermidis; experiment: Minimum inhibitory concentration against methicillin-resistant Staphylococcus epidermidis UC12084
Escherichia coli [7] = experiment: Minimum inhibitory concentration against Escherichia coli UC6674; format: functional; how it was run: as §1
Staphylococcus aureus [8] = experiment: Minimum inhibitory concentration against methicillin, ciprofloxacin, rifampin, imipenem-resistant Staphylococcus aureus UC12673; Range is 2-4 ug/mL; format: functional; how it was run: as §2
Escherichia coli [9] = experiment: Minimum inhibitory concentration against Escherichia coli UC6674; Range is 16-32 ug/mL; format: functional; how it was run: as §1
Enterococcus faecalis [10] = experiment: Minimum inhibitory concentration against Enterococcus faecalis UC9217; Range is 1-2 ug/mL; format: functional; how it was run: as §1
Staphylococcus aureus [11] = experiment: Minimum inhibitory concentration against methicillin-susceptible Staphylococcus aureus UC9213; Range is 2-4 ug/mL; format: functional; how it was run: as §2
[12] = test system: Staphylococcus epidermidis; experiment: Minimum inhibitory concentration against methicillin-resistant Staphylococcus epidermidis UC12084; Range is 0.5-1 ug/mL
Haemophilus influenzae [13] = experiment: Minimum inhibitory concentration against ampicillin-reisitant Haemophilus influenzae UC30063; Range is from 4-8 ug/mL; format: functional; how it was run: as §1
[14] = test system: Staphylococcus epidermidis; experiment: Minimum inhibitory concentration against methicillin-resistant Staphylococcus epidermidis UC12084; Range is from 0.5-1 ug/mL
Streptococcus pneumoniae [15] = experiment: Minimum inhibitory concentration against penicillin-susceptible Streptococcus pneumoniae UC9912; Range is 1-2 ug/mL; format: functional; how it was run: as §1
[16] = test system: Staphylococcus epidermidis; experiment: Minimum inhibitory concentration against methicillin-resistant Staphylococcus epidermidis UC12084; Range is 1-2 ug/mL
Streptococcus pneumoniae [17] = experiment: Minimum inhibitory concentration against penicillin-susceptible Streptococcus pneumoniae UC9912; Range is from 0.5-1 ug/mL; format: functional; how it was run: as §1
Enterococcus faecalis [18] = experiment: Minimum inhibitory concentration against Enterococcus faecalis UC9217; Range is from 2-4 ug/mL; format: functional; how it was run: as §1
Haemophilus influenzae [19] = experiment: Minimum inhibitory concentration against ampicillin-reisitant Haemophilus influenzae UC30063; Range is from 8-16 ug/mL; format: functional; how it was run: as §1
[20] = test system: Staphylococcus epidermidis; experiment: Minimum inhibitory concentration against methicillin-resistant Staphylococcus epidermidis UC12084; Range is from 1-2 ug/mL
Staphylococcus aureus [21] = experiment: Minimum inhibitory concentration against methicillin, ciprofloxacin, rifampin, imipenem-resistant Staphylococcus aureus UC12673; Range is 1-2 ug/mL; format: functional; how it was run: as §2
[22] = Streptococcus pneumoniae, read-out: MIC
[23] = Haemophilus influenzae, read-out: MIC

N[C@@H]1[C@H]2CN(c3c(F)cc(N4C[C@H](CNC(=O)C(F)F)OC4=O)cc3F)C[C@@H]12 was tested, and the MIC (Enterococcus faecalis [1]) was 2 µg/mL (≈ 4.97 µM), the MIC (Staphylococcus aureus [2]) was 2 µg/mL (≈ 4.97 µM) and the MIC (Staphylococcus aureus [3]) was 4 µg/mL (≈ 9.94 µM). It also gave an MIC (Streptococcus pneumoniae [4]; [22]) of 1 µg/mL (≈ 2.49 µM), an MIC (Haemophilus influenzae [5]; [23]) of 8 µg/mL (≈ 19.9 µM) and an MIC [6] of 2 µg/mL (≈ 4.97 µM).
CC(=O)NC[C@H]1CN(c2cc(F)c(N3C[C@@H]4[C@@H](N)[C@@H]4C3)c(F)c2)C(=O)O1 (stereo in doubt) was tested, and the MIC (Escherichia coli [7]) was over 64 µg/mL, the MIC (Enterococcus faecalis [1]) was 4 µg/mL (≈ 10.9 µM) and the MIC (Staphylococcus aureus [2]) was 4 µg/mL (≈ 10.9 µM). For the same compound, the MIC (Staphylococcus aureus [3]) was 8 µg/mL (≈ 21.8 µM), the MIC (Streptococcus pneumoniae [4]) was 1 µg/mL (≈ 2.73 µM) and the MIC (Haemophilus influenzae [5]) was 32 µg/mL (≈ 87.3 µM). It also gave an MIC [6] of 1 µg/mL (≈ 2.73 µM).
For CC(=O)NC[C@H]1CN(c2cc(F)c(N3C[C@@H]4[C@@H](N)[C@@H]4C3)c(F)c2)C(=O)O1 (stereo in doubt; 18b), the MIC (Staphylococcus aureus [8]) was 4 µg/mL (≈ 10.9 µM), the MIC (Escherichia coli [9]) was 32 µg/mL (≈ 87.3 µM) and the MIC (Streptococcus pneumoniae [4]; [22]) was 0.5 µg/mL (≈ 1.36 µM). The MIC (Haemophilus influenzae [5]) was 8 µg/mL (≈ 21.8 µM), the MIC (Enterococcus faecalis [10]) was 2 µg/mL (≈ 5.46 µM) and the MIC (Staphylococcus aureus [11]) was 4 µg/mL (≈ 10.9 µM). The MIC [12] was 1 µg/mL (≈ 2.73 µM).
CC(=O)NC[C@H]1CN(c2cc(F)c(N3C[C@@H]4[C@H](C3)[C@H]4C(=O)O)c(F)c2)C(=O)O1 was tested, and the MIC (Escherichia coli [7]) was over 64 µg/mL, the MIC (Enterococcus faecalis [1]) was 1 µg/mL (≈ 2.53 µM) and the MIC (Staphylococcus aureus [2]) was 1 µg/mL (≈ 2.53 µM). It also gave an MIC (Staphylococcus aureus [3]) of 2 µg/mL (≈ 5.06 µM), an MIC (Streptococcus pneumoniae [4]; [22]) of 1 µg/mL (≈ 2.53 µM) and an MIC (Haemophilus influenzae [13]) of 8 µg/mL (≈ 20.2 µM). It also gave an MIC [14] of 1 µg/mL (≈ 2.53 µM).
CC(=O)NC[C@H]1CN(c2ccc(N3C[C@H]4C[C@H]4C3)c(F)c2)C(=O)O1 gave an MIC (Escherichia coli [7]) of over 64 µg/mL, an MIC (Enterococcus faecalis [1]) of 2 µg/mL (≈ 6 µM) and an MIC (Staphylococcus aureus [2]) of 2 µg/mL (≈ 6 µM). The MIC (Staphylococcus aureus [3]) was 2 µg/mL (≈ 6 µM), the MIC (Streptococcus pneumoniae [4]; [22]) was 1 µg/mL (≈ 3 µM) and the MIC (Haemophilus influenzae [5]; [23]) was 32 µg/mL (≈ 96 µM). It also gave an MIC [6] of 1 µg/mL (≈ 3 µM).
CC(=O)NC[C@H]1CN(c2cc(F)c(N3C[C@@H]4[C@H](C3)[C@H]4NC(=O)Nc3ccccc3)c(F)c2)C(=O)O1 was tested, and the MIC (Escherichia coli [7]) was over 64 µg/mL, the MIC (Enterococcus faecalis [1]) was 2 µg/mL (≈ 4.12 µM) and the MIC (Staphylococcus aureus [2]) was 4 µg/mL (≈ 8.24 µM). The MIC (Staphylococcus aureus [3]) was 8 µg/mL (≈ 16.5 µM), the MIC (Streptococcus pneumoniae [4]; [22]) was 1 µg/mL (≈ 2.06 µM) and the MIC (Haemophilus influenzae [5]; [23]) was over 64 µg/mL. The MIC [6] was 2 µg/mL (≈ 4.12 µM).
Compound CC(=O)NC[C@H]1CN(c2cc(F)c(N3C[C@@H]4[C@H](C3)[C@H]4C(=O)NOCc3ccccc3)c(F)c2)C(=O)O1 has an MIC (Escherichia coli [7]) of over 64 µg/mL, an MIC (Enterococcus faecalis [1]) of 2 µg/mL (≈ 4 µM) and an MIC (Staphylococcus aureus [2]) of 2 µg/mL (≈ 4 µM). For the same compound, the MIC (Staphylococcus aureus [3]) was 4 µg/mL (≈ 7.99 µM), the MIC (Streptococcus pneumoniae [4]; [22]) was 1 µg/mL (≈ 2 µM) and the MIC (Haemophilus influenzae [5]; [23]) was over 64 µg/mL. For the same compound, the MIC [6] was 1 µg/mL (≈ 2 µM).
O=C(NC[C@H]1CN(c2cc(F)c(N3C[C@@H]4[C@H](C3)[C@H]4C(=O)O)c(F)c2)C(=O)O1)C(F)F showed an MIC (Enterococcus faecalis [1]) of 0.5 µg/mL (≈ 1.16 µM), an MIC (Staphylococcus aureus [2]) of 0.5 µg/mL (≈ 1.16 µM) and an MIC (Staphylococcus aureus [3]) of 1 µg/mL (≈ 2.32 µM). For the same compound, the MIC (Streptococcus pneumoniae [4]; [22]) was 1 µg/mL (≈ 2.32 µM), the MIC (Haemophilus influenzae [5]; [23]) was 4 µg/mL (≈ 9.27 µM) and the MIC [6] was 0.5 µg/mL (≈ 1.16 µM).
CC(=O)NC[C@H]1CN(c2cc(F)c(N3C[C@H]4C[C@H]4C3)c(F)c2)C(=O)O1 was tested, and the MIC (Escherichia coli [7]) was over 64 µg/mL, the MIC (Enterococcus faecalis [1]) was 2 µg/mL (≈ 5.69 µM) and the MIC (Staphylococcus aureus [2]) was 2 µg/mL (≈ 5.69 µM). For the same compound, the MIC (Staphylococcus aureus [3]) was 2 µg/mL (≈ 5.69 µM), the MIC (Streptococcus pneumoniae [4]; [22]) was 0.5 µg/mL (≈ 1.42 µM) and the MIC (Haemophilus influenzae [5]; [23]) was 64 µg/mL (≈ 182 µM). It also gave an MIC [6] of 1 µg/mL (≈ 2.85 µM).
CNC(=O)[C@H]1[C@@H]2CN(c3c(F)cc(N4C[C@H](CNC(C)=O)OC4=O)cc3F)C[C@@H]21 showed an MIC (Escherichia coli [7]) of over 64 µg/mL, an MIC (Enterococcus faecalis [1]) of 1 µg/mL (≈ 2.45 µM) and an MIC (Staphylococcus aureus [2]) of 2 µg/mL (≈ 4.9 µM). The MIC (Staphylococcus aureus [3]) was 2 µg/mL (≈ 4.9 µM), the MIC (Streptococcus pneumoniae [4]; [22]) was 0.5 µg/mL (≈ 1.22 µM) and the MIC (Haemophilus influenzae [5]; [23]) was 16 µg/mL (≈ 39.2 µM). It also gave an MIC [6] of 1 µg/mL (≈ 2.45 µM).
Compound CCC(=O)NC[C@H]1CN(c2cc(F)c(N3C[C@@H]4[C@H](C3)[C@H]4C(=O)O)c(F)c2)C(=O)O1 has an MIC (Enterococcus faecalis [1]) of 1 µg/mL (≈ 2.44 µM), an MIC (Staphylococcus aureus [2]) of 1 µg/mL (≈ 2.44 µM) and an MIC (Staphylococcus aureus [3]) of 2 µg/mL (≈ 4.89 µM). The MIC (Streptococcus pneumoniae [15]) was 2 µg/mL (≈ 4.89 µM), the MIC (Haemophilus influenzae [5]; [23]) was 8 µg/mL (≈ 19.5 µM) and the MIC [16] was 2 µg/mL (≈ 4.89 µM).
Compound CCC(=O)NC[C@H]1CN(c2cc(F)c(N3C[C@@H]4[C@@H](N)[C@@H]4C3)c(F)c2)C(=O)O1 has an MIC (Streptococcus pneumoniae [17]) of 1 µg/mL (≈ 2.63 µM), an MIC (Staphylococcus aureus [2]) of 4 µg/mL (≈ 10.5 µM) and an MIC (Enterococcus faecalis [18]) of 4 µg/mL (≈ 10.5 µM). The MIC (Staphylococcus aureus [3]) was 4 µg/mL (≈ 10.5 µM), the MIC (Haemophilus influenzae [19]) was 16 µg/mL (≈ 42.1 µM) and the MIC [20] was 2 µg/mL (≈ 5.26 µM).
With CC(=O)NC[C@H]1CN(c2cc(F)c(N3C[C@@H]4[C@@H](O)[C@@H]4C3)c(F)c2)C(=O)O1 the MIC (Staphylococcus aureus [21]) was 2 µg/mL (≈ 5.44 µM), the MIC (Escherichia coli [7]) was over 64 µg/mL and the MIC (Streptococcus pneumoniae [4]; [22]) was 1 µg/mL (≈ 2.72 µM). For the same compound, the MIC (Haemophilus influenzae [5]; [23]) was 16 µg/mL (≈ 43.6 µM), the MIC (Enterococcus faecalis [10]) was 2 µg/mL (≈ 5.44 µM) and the MIC (Staphylococcus aureus [11]) was 4 µg/mL (≈ 10.9 µM). The MIC [6] was 1 µg/mL (≈ 2.72 µM).
With CC(=O)NC[C@H]1CN(c2cc(F)c(N3C[C@@H]4[C@H](C3)[C@H]4NC(C)=O)c(F)c2)C(=O)O1 the MIC (Escherichia coli [7]) was over 64 µg/mL, the MIC (Staphylococcus aureus [2]) was 4 µg/mL (≈ 9.79 µM) and the MIC (Enterococcus faecalis [18]) was 4 µg/mL (≈ 9.79 µM). For the same compound, the MIC (Staphylococcus aureus [3]) was 4 µg/mL (≈ 9.79 µM), the MIC (Streptococcus pneumoniae [4]; [22]) was 1 µg/mL (≈ 2.45 µM) and the MIC (Haemophilus influenzae [5]; [23]) was 64 µg/mL (≈ 157 µM). It also gave an MIC [20] of 2 µg/mL (≈ 4.9 µM).
With CC(=O)NC[C@H]1CN(c2cc(F)c(N3C[C@@H]4[C@H](C3)[C@H]4C(=O)NCc3ccco3)c(F)c2)C(=O)O1 the MIC (Enterococcus faecalis [1]) was 1 µg/mL (≈ 2.11 µM), the MIC (Staphylococcus aureus [2]) was 2 µg/mL (≈ 4.22 µM) and the MIC (Staphylococcus aureus [3]) was 2 µg/mL (≈ 4.22 µM). The MIC (Streptococcus pneumoniae [4]; [22]) was 0.5 µg/mL (≈ 1.05 µM), the MIC (Haemophilus influenzae [5]; [23]) was over 64 µg/mL and the MIC [6] was 1 µg/mL (≈ 2.11 µM).
